{"source": "BindingDB's records for doi:10.1124/dmd.106.013888", "about": "(Act, 2007)", "target": "T1, Lanosterol 14-alpha demethylase (Homo sapiens, UniProt Q16850)", "T1 sequence (Q16850 whole entry)": "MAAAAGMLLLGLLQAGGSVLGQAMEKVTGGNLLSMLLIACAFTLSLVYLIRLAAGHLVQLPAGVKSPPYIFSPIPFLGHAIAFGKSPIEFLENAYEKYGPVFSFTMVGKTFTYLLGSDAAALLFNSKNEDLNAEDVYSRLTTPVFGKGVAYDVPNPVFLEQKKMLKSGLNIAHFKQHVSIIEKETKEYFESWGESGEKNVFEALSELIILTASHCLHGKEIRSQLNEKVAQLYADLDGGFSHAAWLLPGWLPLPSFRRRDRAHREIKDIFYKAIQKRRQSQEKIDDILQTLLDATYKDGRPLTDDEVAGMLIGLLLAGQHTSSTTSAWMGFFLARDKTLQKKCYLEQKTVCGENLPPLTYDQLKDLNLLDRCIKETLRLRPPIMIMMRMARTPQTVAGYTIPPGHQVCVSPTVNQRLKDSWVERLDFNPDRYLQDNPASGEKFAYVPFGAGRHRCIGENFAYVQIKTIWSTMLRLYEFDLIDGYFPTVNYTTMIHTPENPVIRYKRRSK", "test": "Inhibition of human CYP51 expressed in Topp 3 cells by lanosterol demethylase assay", "in_short": "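0.5 ml phosphate buffer pH 7.4 with KCN, NADPH regenerating system, 60 min at 37 °C. Triene product extracted and quantified by chromatography (ergosterol internal standard). IC50 read from plot of % activity remaining vs concentration.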", "data": [{"smiles": "O=c1c(CC[S+]([O-])c2ccccc2)c(O)n(-c2ccccc2)n1-c1ccccc1", "note": "(stereo unspecified) [1,2-Diphenyl-3,5-dioxo-4-(2-phenylsulfinylethyl)pyrazolidine]", "values": [{"measurement": "IC50", "result": "> 200", "unit": "µM"}]}]}
